Results: ChEMBL document CHEMBL1149075, “Synthesis and evaluation of alkoxy-phenylamides and alkoxy-phenylimidazoles as potent sphingosine-1-phosphate receptor subtype-1 agonists” (Bioorg Med Chem Lett, 2009)

Experiments:
Mus musculus [1] = test: Immunomodulatory activity in C57BL/6 mouse assessed as lymphopenia at 10 mg/kg, po after 6 hrs by complete blood count analysis; assay type: functional
Outline: (§1)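 Mice dosed orally with compound in 3% BSA vehicle; vehicle-only control group. Doses 0.3–10 mg/kg. At 6 h, isoflurane anesthesia, about 250 µl retro-orbital blood collected into EDTA tubes, mixed with anticoagulant, kept on tilt table, then complete blood count. Percent lymphopenia reported.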

[2] = target: T1, Sphingosine 1-phosphate receptor 3 (Homo sapiens, UniProt Q99500); test: Agonist activity at human S1P3 receptor assessed as stimulation of [35S]GTPgammaS binding; assay type: functional
T1 sequence (Q99500 whole entry): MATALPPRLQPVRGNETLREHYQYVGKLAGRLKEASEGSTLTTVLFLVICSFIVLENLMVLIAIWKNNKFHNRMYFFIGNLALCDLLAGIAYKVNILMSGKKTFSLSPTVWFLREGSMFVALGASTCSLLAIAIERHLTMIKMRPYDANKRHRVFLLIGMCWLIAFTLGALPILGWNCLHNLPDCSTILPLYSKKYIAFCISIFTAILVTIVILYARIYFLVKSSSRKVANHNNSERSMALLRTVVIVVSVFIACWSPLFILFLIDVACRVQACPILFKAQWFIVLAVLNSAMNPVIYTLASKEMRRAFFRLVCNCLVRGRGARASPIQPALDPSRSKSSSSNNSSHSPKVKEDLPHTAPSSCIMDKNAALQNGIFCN

[3] = target: T2, Sphingosine 1-phosphate receptor 1 (Homo sapiens, UniProt P21453); test: Agonist activity at human S1P1 receptor assessed as stimulation of [35S]GTPgammaS binding; assay type: functional
T2 sequence (P21453 whole entry): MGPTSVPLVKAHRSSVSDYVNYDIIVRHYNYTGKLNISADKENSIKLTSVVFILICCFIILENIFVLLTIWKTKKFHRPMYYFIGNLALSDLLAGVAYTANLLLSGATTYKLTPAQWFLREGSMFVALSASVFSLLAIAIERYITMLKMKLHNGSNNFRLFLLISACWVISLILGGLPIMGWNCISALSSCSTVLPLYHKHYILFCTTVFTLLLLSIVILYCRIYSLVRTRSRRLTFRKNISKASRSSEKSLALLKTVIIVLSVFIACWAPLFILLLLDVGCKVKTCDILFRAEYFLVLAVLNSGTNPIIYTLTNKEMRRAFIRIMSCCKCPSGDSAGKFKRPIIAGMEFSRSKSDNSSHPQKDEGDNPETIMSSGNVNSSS

Homo sapiens [4] = species: Homo sapiens; test: Ratio of IC50 for human S1P3 receptor to IC50 for human S1P1 receptor
[5] = target: Sphingosine 1-phosphate receptor 5 (Homo sapiens, UniProt Q9H228); test: Displacement of [33P]sphingosine-1-phosphate from human S1P5 receptor
Sequence of Sphingosine 1-phosphate receptor 5 (Q9H228 whole entry): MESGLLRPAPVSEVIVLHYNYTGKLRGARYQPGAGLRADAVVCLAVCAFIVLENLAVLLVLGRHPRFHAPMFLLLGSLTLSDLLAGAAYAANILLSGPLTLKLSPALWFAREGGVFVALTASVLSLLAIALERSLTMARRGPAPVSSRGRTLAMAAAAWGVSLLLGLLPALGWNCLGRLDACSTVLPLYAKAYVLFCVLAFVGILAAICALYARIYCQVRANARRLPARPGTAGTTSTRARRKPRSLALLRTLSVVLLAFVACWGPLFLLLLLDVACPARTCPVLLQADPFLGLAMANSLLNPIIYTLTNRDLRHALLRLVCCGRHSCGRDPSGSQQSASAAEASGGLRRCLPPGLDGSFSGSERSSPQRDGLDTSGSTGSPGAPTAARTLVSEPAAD

[6] = target: T3, Sphingosine 1-phosphate receptor 4 (Homo sapiens, UniProt O95977); test: Displacement of [33P]sphingosine-1-phosphate from human S1P4 receptor
T3 sequence (O95977 whole entry): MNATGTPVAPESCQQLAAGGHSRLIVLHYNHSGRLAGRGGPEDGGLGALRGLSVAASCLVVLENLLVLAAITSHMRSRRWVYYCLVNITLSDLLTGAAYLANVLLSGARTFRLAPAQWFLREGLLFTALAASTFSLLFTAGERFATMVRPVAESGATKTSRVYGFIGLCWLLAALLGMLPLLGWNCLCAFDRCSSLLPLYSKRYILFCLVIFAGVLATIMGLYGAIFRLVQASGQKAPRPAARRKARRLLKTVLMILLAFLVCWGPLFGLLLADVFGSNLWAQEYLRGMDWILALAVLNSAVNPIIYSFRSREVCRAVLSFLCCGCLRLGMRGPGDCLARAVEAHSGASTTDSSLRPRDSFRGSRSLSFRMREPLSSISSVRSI

[7] = target: T2, Sphingosine 1-phosphate receptor 1; test: Displacement of [33P]sphingosine-1-phosphate from human S1P1 receptor
Homo sapiens [8] = species: Homo sapiens; test: Ratio of EC50 for human S1P3 receptor to EC50 for human S1P1 receptor
[9] = target: T1, Sphingosine 1-phosphate receptor 3; test: Displacement of [33P]sphingosine-1-phosphate from human S1P3 receptor
Mus musculus [10] = test: Immunomodulatory activity in po dosed C57BL/6 mouse assessed as lymphopenia after 6 hrs by complete blood count analysis; assay type: functional, organism-based; outline: as §1

| SMILES | Activity (Mus musculus [1]) [%] | EC50 [2] [nM] | EC50 [3] [nM] | Ratio IC50 (Homo sapiens [4]) | IC50 [5] [nM] | IC50 [6] [nM] | IC50 [7] [nM] | Ratio EC50 (Homo sapiens [8]) | IC50 [9] [nM] | Activity (Mus musculus [10]) |
| --- | --- | --- | --- | --- | --- | --- | --- | --- | --- | --- |
| CCCCCCCCOc1ccc(NC(=O)[C@@](C)(N)CO)c(F)c1 | 66 |  |  |  |  |  |  |  |  |  |
| CCCCCCCCOc1ccc(NC(=O)[C@@](C)(N)COP(=O)(O)O)cc1F |  | 10.1 | 1.1 | 42 | 6.9 | 3.5 | 0.14 | 9.2 | 5.9 |  |
| CCCCCCCCCCCCC/C=C/[C@@H](O)[C@@H](N)COP(=O)(O)O |  | 3 | 7.9 |  |  | 2.4 | 0.47 |  | 0.66 |  |
| CCCCCCCOc1ccc(NC(=O)[C@@](C)(N)CO)cc1 | 72 |  |  |  |  |  |  |  |  |  |
| CCCCCCCCOc1ccc(NC(=O)[C@@](C)(N)COP(=O)(O)O)c(F)c1 |  | 9.8 | 2.1 | 10.2 | 3.2 | 1.8 | 0.35 | 4.7 | 3.6 |  |
| CCCCCCCOc1ccc(-c2c[nH]c([C@@](C)(N)CO)n2)cc1 | 74 |  |  |  |  |  |  |  |  |  |
| CCCCCCCCc1ccc(NC(=O)[C@@](C)(N)CO)cc1 | 36 |  |  |  |  |  |  |  |  |  |
| CCCCCCCCOc1ccc(-c2c[nH]c([C@@](C)(N)COP(=O)(O)O)n2)cc1F |  | 10.8 | 0.45 | 16.5 | 1.1 | 1.9 | 0.35 | 24 | 5.8 |  |
| CCCCCCCCOc1ccc(-c2c[nH]c([C@@](C)(N)COP(=O)(O)O)n2)cc1 |  | 14.8 | 0.55 | 20.3 | 1.4 | 1.1 | 0.26 | 26.9 | 5.3 |  |
| CCCCCCCCOc1ccc(NC(=O)[C@@](C)(N)COP(=O)(O)O)cc1 |  | 16.3 | 2.4 | 8.1 | 8.8 | 4 | 0.73 | 6.9 | 5.9 |  |
| CCCCCCCCOc1ccc(-c2c[nH]c([C@@](C)(N)CO)n2)cc1F | 70 |  |  |  |  |  |  |  |  |  |
| CCCCCCCCOc1ccc(NC(=O)[C@@](C)(N)CO)cc1F | 65 |  |  |  |  |  |  |  |  |  |
| CCCCCCCCOc1ccc(NC(=O)[C@@](C)(N)CO)cc1 | 78 |  |  |  |  |  |  |  |  | Dose-dependent effect |
| CCCCCCCCOc1ccc(-c2c[nH]c([C@@](C)(N)CO)n2)c(F)c1 | 81 |  |  |  |  |  |  |  |  |  |
| CCCCCCCCOc1ccc(-c2c[nH]c([C@@](C)(N)CO)n2)cc1 | 83 |  |  |  |  |  |  |  |  |  |
